The source of these data is ChEMBL document CHEMBL1275556, “High prevalence of plasmid-mediated quinolone resistance genes qnr and aac(6')-Ib-cr in clinical isolates of Enterobacteriaceae from nine teaching hospitals in China” (2008).

What all share (type): functional
Experiment [1] concerns Escherichia coli. Description: Antimicrobial activity against aac(6')-Ib-cr-negative Escherichia coli PU12T harboring wild-type GyrA, GyrB, ParC and qnrS genes by agar dilution method. The essentials:
(§1)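 MICs were determined by the CLSI agar dilution method (M7-A7) and interpreted against CLSI M100-S17 breakpoints.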
Background: In agar dilution, organisms are placed on agar that contains the substance at set levels.

Experiment [2] relates to Escherichia coli. In words: Antimicrobial activity against aac(6')-Ib-cr-negative Escherichia coli PU12T harboring wild-type GyrA, GyrB, ParC and qnrS genes by agar dilution method in presence of clavulanic acid. The essentials: (§2)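 Transconjugants came from conjugation of qnr and/or aac(6')-Ib-cr-carrying donors with azide-resistant E. coli J53. […] MICs were determined by CLSI agar dilution (M7-A7) and interpreted by M100-S17.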

Experiment [3] relates to Citrobacter freundii. Description: Antimicrobial activity against aac(6')-Ib-cr-positive Citrobacter freundii PU55 harboring GyrA T83I, ParC S80I mutant, wild-type GyrB, qnrA genes by agar dilution method in presence of clavulanic acid. The essentials:
as §1

The subject of experiment [4] is Citrobacter freundii. Description: Antimicrobial activity against aac(6')-Ib-cr-positive Citrobacter freundii PU55T harboring wild-type GyrA, ParC, GyrB and qnrA genes by agar dilution method in presence of clavulanic acid. The essentials: as §2
Experiment [5] relates to Enterobacter cloacae. Description: Antimicrobial activity against aac(6')-Ib-cr-negative Enterobacter cloacae SH39T harboring qnrA gene by agar dilution method.
Experiment [6] has as its system Enterobacter cloacae. In words: Antimicrobial activity against aac(6')-Ib-cr-negative Enterobacter cloacae SH39T harboring qnrA gene by agar dilution method in presence of clavulanic acid. The essentials:
as §2

Experiment [7] relates to Klebsiella pneumoniae. Description: Antimicrobial activity against aac(6')-Ib-cr-negative Klebsiella pneumoniae SY22T harboring qnrS gene by agar dilution method in presence of clavulanic acid. The essentials:
as §2

In experiment [8] the test system is Citrobacter freundii. Description: Antimicrobial activity against aac(6')-Ib-cr-positive Citrobacter freundii TJ15T harboring wild-type GyrA, ParC, GyrB genes by agar dilution method. The essentials:
as §1

The subject of experiment [9] is Enterobacter cloacae. In words: Antimicrobial activity against aac(6')-Ib-cr-negative Enterobacter cloacae WH42 harboring wild-type GyrA, ParC, GyrB and qnrA genes by agar dilution method in presence of clavulanic acid. The essentials:
as §1

The subject of experiment [10] is Klebsiella pneumoniae. In words: Antimicrobial activity against aac(6')-Ib-cr-positive Klebsiella pneumoniae WH99 harboring wild-type GyrA, ParC, GyrB and qnrB genes by agar dilution method in presence of clavulanic acid. The essentials: (§3)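 MICs measured by CLSI agar dilution (M7-A7) and interpreted against CLSI M100-S17 breakpoints. Strains were clinical Enterobacteriaceae isolates or the azide-resistant E. coli J53 recipient.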

Experiment [11] concerns Klebsiella pneumoniae. Description: Antimicrobial activity against aac(6')-Ib-cr-positive Klebsiella pneumoniae WH99T harboring qnrB gene by agar dilution method. The essentials:
(§4)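 Transconjugants were made by conjugating a qnr/aac(6')-Ib-cr donor with azide-resistant E. coli J53. Selection used Trypticase soy agar with sodium azide 150 µg/ml and sulfamethoxazole 180 µg/ml. […] MICs were read by CLSI agar dilution (M7-A7) and interpreted per M100-S17.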

Experiment [12] concerns Enterobacter cloacae. Description: Antimicrobial activity against aac(6')-Ib-cr-negative Enterobacter cloacae FJ61T harboring qnrS gene by agar dilution method.
In experiment [13] the test system is Enterobacter cloacae. In words: Antimicrobial activity against aac(6')-Ib-cr-positive Enterobacter cloacae FJ63 harboring GyrA S83I, GyrA D87A, ParC S80I mutant, wild-type GyrB and qnrS genes by agar dilution method in presence of clavulanic acid. The essentials: as §1
Experiment [14] has as its system Enterobacter cloacae. In words: Antimicrobial activity against aac(6')-Ib-cr-negative Enterobacter cloacae FJ67T harboring qnrS gene by agar dilution method in presence of clavulanic acid. The essentials:
as §2

In experiment [15] the test system is Klebsiella pneumoniae. In words: Antimicrobial activity against aac(6')-Ib-cr-positive Klebsiella pneumoniae GZ40 harboring GyrA S83I, ParC S80I mutant, wild-type GyrB and qnrB genes by agar dilution method in presence of clavulanic acid. The essentials: as §3
For experiment [16], the system named is Enterobacter cloacae. Description: Antimicrobial activity against aac(6')-Ib-cr-negative Enterobacter cloacae GZ47 harboring qnrB and qnrS genes by agar dilution method.
The subject of experiment [17] is Enterobacter cloacae. Description: Antimicrobial activity against aac(6')-Ib-cr-negative Enterobacter cloacae GZ47 harboring qnrB and qnrS genes by agar dilution method in presence of clavulanic acid. The essentials: as §3
Experiment [18] concerns Citrobacter freundii. Description: Antimicrobial activity against aac(6')-Ib-cr-positive Citrobacter freundii JN1 harboring GyrA T83I, ParC S80I mutant, wild-type GyrB and qnrA genes by agar dilution method. The essentials: as §1
Experiment [19] deals with Klebsiella pneumoniae. Description: Antimicrobial activity against aac(6')-Ib-cr-positive Klebsiella pneumoniae JN41 harboring GyrA S83I, ParC S80I mutant, wild-type GyrB and qnrB genes by agar dilution method in presence of clavulanic acid. The essentials: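 MICs were determined by CLSI agar dilution (M7-A7) and interpreted by CLSI M100-S17 breakpoints. The curator's line names the β-lactamase inhibitor added.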

Experiment [20] relates to Klebsiella pneumoniae. In words: Antimicrobial activity against aac(6')-Ib-cr-positive Klebsiella pneumoniae JN41T harboring qnrB gene by agar dilution method in presence of clavulanic acid. The essentials:
as §2

For experiment [21], the system named is Citrobacter freundii. Description: Antimicrobial activity against aac(6')-Ib-cr-negative Citrobacter freundii JN64 harboring GyrA T83I, wild-type ParC, GyrB and qnrA genes by agar dilution method in presence of clavulanic acid. The essentials: as §1
For experiment [22], the system named is Citrobacter freundii. Description: Antimicrobial activity against aac(6')-Ib-cr-positive Citrobacter freundii JS33 harboring GyrA T83I mutant, wild-type ParC, GyrB, qnrA and qnrB genes by agar dilution method. The essentials: as §1
Experiment [23] relates to Enterobacter cloacae. In words: Antimicrobial activity against aac(6')-Ib-cr-negative Enterobacter cloacae SH39T harboring qnrA gene by agar dilution method in presence of Tazobactam. The essentials:
as §1

In experiment [24] the test system is Klebsiella pneumoniae. Description: Antimicrobial activity against aac(6')-Ib-cr-negative Klebsiella pneumoniae SY22 harboring GyrA S83I, ParC S80I mutant, wild-type GyrB and qnrS genes by agar dilution method in presence of Tazobactam. The essentials: as §3
For experiment [25], the system named is Citrobacter freundii. In words: Antimicrobial activity against aac(6')-Ib-cr-positive Citrobacter freundii TJ15T harboring wild-type GyrA, ParC, GyrB genes by agar dilution method in presence of Tazobactam. The essentials:
as §1

Experiment [26] relates to Klebsiella pneumoniae. Description: Antimicrobial activity against aac(6')-Ib-cr-positive Klebsiella pneumoniae WH99 harboring wild-type GyrA, ParC, GyrB and qnrB genes by agar dilution method in presence of Tazobactam. The essentials:
as §3

The test system of experiment [27] is Klebsiella pneumoniae. Description: Antimicrobial activity against aac(6')-Ib-cr-positive Klebsiella pneumoniae WH99T harboring qnrB gene by agar dilution method in presence of Tazobactam. The essentials: as §4
In experiment [28] the test system is Escherichia coli. Description: Antimicrobial activity against Escherichia coli J53 harboring wild-type GyrA, ParC, GyrB genes by agar dilution method in presence of beta-lactamase inhibitor Tazobactam. The essentials: as §3
Experiment [29] relates to Escherichia coli. In words: Antimicrobial activity against aac(6')-Ib-cr-negative Escherichia coli PU12 harboring GyrA S83L mutant, wild-type GyrB, ParC and qnrS genes by agar dilution method in presence of Tazobactam. The essentials: as §3
Experiment [30] concerns Enterobacter cloacae. In words: Antimicrobial activity against aac(6')-Ib-cr-positive Enterobacter cloacae FJ63T harboring qnrS gene by agar dilution method in presence of Tazobactam. The essentials:
as §1

For experiment [31], the system named is Enterobacter cloacae. Description: Antimicrobial activity against aac(6')-Ib-cr-negative Enterobacter cloacae FJ67T harboring qnrS gene by agar dilution method in presence of Tazobactam. The essentials: as §1
Experiment [32] deals with Klebsiella pneumoniae. In words: Antimicrobial activity against aac(6')-Ib-cr-positive Klebsiella pneumoniae GZ40 harboring GyrA S83I, ParC S80I mutant, wild-type GyrB and qnrB genes by agar dilution method in presence of Tazobactam. The essentials:
as §1

In brackets after ≈: the same amount, converted by molar mass. A value given as a limit tells only on which side of the number the result lay.

As to `CO/N=C(\C(=O)N[C@@H]1C(=O)N2C(C(=O)O)=C(COC(C)=O)CS[C@H]12)c1csc(N)n1` [CEFOTAXIME], the MIC in the experiment on Escherichia coli [1] is 16 µg/mL (≈ 35.1 µM); with Escherichia coli [2], 0.032 µg/mL; in the experiment with Citrobacter freundii [3], 256 µg/mL; in the experiment on Citrobacter freundii [4] it was 0.032 µg/mL; in the experiment on Enterobacter cloacae [5], 0.032 µg/mL (≈ 0.0703 µM); in the experiment with Enterobacter cloacae [6], 0.032 µg/mL. Further, the minimum inhibitory concentration (MIC) with Klebsiella pneumoniae [7] amounted to 0.032 µg/mL; in the experiment with Citrobacter freundii [8], 0.125 µg/mL (≈ 0.274 µM); in the experiment on Enterobacter cloacae [9], 256 µg/mL; with Klebsiella pneumoniae [10], 64 µg/mL; with Klebsiella pneumoniae [11] it was 16 µg/mL (≈ 35.1 µM); against Enterobacter cloacae [12] it was 0.032 µg/mL (≈ 0.0703 µM). Further, the MIC in the experiment with Enterobacter cloacae [13] was 1 µg/mL; in the experiment on Enterobacter cloacae [14], 0.032 µg/mL; in the experiment with Klebsiella pneumoniae [15] it was 0.5 µg/mL; in the experiment on Enterobacter cloacae [16], 64 µg/mL (≈ 141 µM); in the experiment with Enterobacter cloacae [17] it was 8 µg/mL; against Citrobacter freundii [18] it was greater than 256 µg/mL. In addition, the MIC with Klebsiella pneumoniae [19] was determined as 0.032 µg/mL; in the experiment on Klebsiella pneumoniae [20] it was 0.032 µg/mL; with Citrobacter freundii [21], 128 µg/mL; in the experiment on Citrobacter freundii [22] it was 8 µg/mL (≈ 17.6 µM).
As to `CCN1CCN(C(=O)N[C@@H](C(=O)N[C@@H]2C(=O)N3[C@@H]2SC(C)(C)[C@@H]3C(=O)O)c2ccccc2)C(=O)C1=O` [PIPERACILLIN], the MIC in the experiment on Enterobacter cloacae [23] is 1 µg/mL; with Klebsiella pneumoniae [24] it was 4 µg/mL; with Citrobacter freundii [25], 1 µg/mL; with Klebsiella pneumoniae [26] it was 8 µg/mL; in the experiment on Klebsiella pneumoniae [27] it was 2 µg/mL; with Escherichia coli [28], 1 µg/mL. Besides, the MIC is 1 µg/mL with Escherichia coli [29], 2 µg/mL in the experiment on Enterobacter cloacae [30], 1 µg/mL with Enterobacter cloacae [31] and greater than 256 µg/mL in the experiment on Klebsiella pneumoniae [32].

One may read the MIC as the lowest concentration found to suppress growth.
